We go through 1 compound from ChEMBL document CHEMBL1152806, “Discovery of a potent, selective, and orally efficacious pyrimidinooxazinyl bicyclooctaneacetic acid diacylglycerol acyltransferase-1 inhibitor” (J Med Chem, 2009).

Structures are written as SMILES. Active and inactive are the calls of the source. The calls are words filed in the database; no cut-off is given here. A value given as a limit tells only on which side of the number the result lay.

One series has as its target CYP2D6 (Homo sapiens, UniProt P10635). The series is described as follows: Inhibition of CYP2D6 at 30 uM. The class given is ADME.
The nature of series [1]: Plasma clearance in marmosets at 1 to 3 mg/kg. To be noted: callitrichinae sp. Also on record: dose 1-3 mg/kg. The format is ADME, organism-based.
The next series relates to Plasma. The experiment in a line: Fraction unbound in dog plasma by LC-UVMS. The class given is ADME, cell-free, Canis lupus familiaris. Summed up:
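Equilibrium dialysis in plasma of the relevant species at 37 °C; free and bound drug quantified by LC-UVMS; reported as % free.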

Series [2] addresses T1, Diacylglycerol O-acyltransferase 1 (Rattus norvegicus, UniProt Q9ERM3).
T1 sequence (Q9ERM3 whole entry): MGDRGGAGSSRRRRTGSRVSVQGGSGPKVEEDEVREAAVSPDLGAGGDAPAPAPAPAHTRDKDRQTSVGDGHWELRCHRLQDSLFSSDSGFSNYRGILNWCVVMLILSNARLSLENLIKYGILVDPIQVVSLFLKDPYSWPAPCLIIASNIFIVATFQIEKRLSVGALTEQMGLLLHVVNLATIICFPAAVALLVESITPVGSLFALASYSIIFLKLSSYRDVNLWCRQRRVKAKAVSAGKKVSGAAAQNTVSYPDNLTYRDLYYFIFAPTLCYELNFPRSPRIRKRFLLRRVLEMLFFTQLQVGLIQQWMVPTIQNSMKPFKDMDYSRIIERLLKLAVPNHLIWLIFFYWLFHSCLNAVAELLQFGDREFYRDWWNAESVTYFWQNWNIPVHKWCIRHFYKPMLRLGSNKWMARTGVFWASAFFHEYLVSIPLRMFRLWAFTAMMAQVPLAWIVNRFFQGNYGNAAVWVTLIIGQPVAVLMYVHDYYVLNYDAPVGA
The experiment in a line: Inhibition of rat microsomal DGAT1 by liquid scintillography.

Series [3] is described as follows: Plasma clearance in rat at 1 to 3 mg/kg. The format is ADME, organism-based. More on the design: dose 1-3 mg/kg.
The nature of series [4]: Metabolic stability in rat alamethicin-activated microsomes assessed as conversion to acyl glucuronide form after 1 hr. The class given is ADME, Microsome.
Series [5] has as its system Rattus norvegicus. The experiment in a line: Reduction of adipose triacylglycerol synthesis in 14 hrs fasted Han-Wistar rat assessed as decrease in ratio of [3H]palmitic acid incorporation into TAG and DAG at 1 mg/kg, po after 1.5 hrs relative to control. The class given is functional. Also on record: scale not given: the % may be the effect or the level left. Summed up: (§1)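 Male Han-Wistar rats (~300 g) on chow diet were given compound by oral gavage, suspended in HPMC/Tween. At 1.5 h they were anaesthetised with inactin and a bolus of [3H]-palmitic acid was given via a jugular cannula. Epididymal fat was taken 20 min later, homogenised in duplicate with [14C]-oleic acid internal standard, and lipids separated by HPLC. Result is % reduction of the TAG/DAG label ratio versus vehicle; n = 10.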

Series [6] in a line: Metabolic stability in dog hepatocytes assessed as conversion to acyl glucuronide form after 2 hrs. The format is ADME, cell-based, Canis lupus familiaris, Hepatocyte.
For a further series, the system named is HuTu80. The series is described as follows: Inhibition of triacylglycerol synthesis in human HuTu 80 cells after 30 mins. The class given is functional, cell-based. To be noted: HuTu80, 0.5 h. Summed up:
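Confluent HuTu 80 cells in serum-free medium, preincubated 30 min with compound (0.1% DMSO final). Then given 0.12 mM sodium oleate plus 1 µCi/mL 14C-oleate complexed to 0.03 mM BSA. Cells solubilized in SDS and lipids extracted; 14C in triacylglycerol measured by normal-phase HPLC with radio-flow detection. Lowry protein determined.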

The next series concerns Mus musculus. The series is described as follows: Inhibition of dietary-induced obesity in obese […] mouse model assessed as reduction in body weight at 20 mg/kg, po qd for 3 days relative to start weight. The class given is functional, organism-based. Also on record: dose 20 mg/kg. Summed up:
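Female C57BL/6 mice fed high-calorie cafeteria diet for 15 weeks to about 29 g, randomized into groups of 12. Oral gavage (10 mL/kg) once daily for 3 days, 2 h before the dark phase. Body weight recorded daily before dosing and expressed as percent change from day 0, compared with vehicle-treated diet-matched controls.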

The nature of series [7]: Bioavailability in dog at 1 to 3 mg/kg. The class given is ADME, organism-based, Canis lupus familiaris. The conditions noted are these: in vivo.
For series [8], the system named is Rattus norvegicus. The series is described as follows: Reduction of adipose triacylglycerol synthesis in 14 hrs fasted Han-Wistar rat assessed as decrease in ratio of [3H]palmitic acid incorporation in to TAG and DAG at 8 mg/kg, po after 1.5 hrs relative to control. The class given is functional. Also on record: scale not given: the % may be the effect or the level left. Summed up:
as §1

For series [9], the system named is Rattus norvegicus. The series is described as follows: Reduction of adipose triacylglycerol synthesis in 14 hrs fasted Han-Wistar rat assessed as decrease in ratio of [3H]palmitic acid incorporation in to TAG and DAG at 3 mg/kg, po after 1.5 hrs relative to control. The format is functional. More on the design: scale not given: the % may be the effect or the level left. Summed up: as §1

For a further series, the target named is CYP3A4 (Homo sapiens, UniProt P08684). The series is described as follows: Inhibition of CYP3A4 at 30 uM. The format is ADME.
Series [10] concerns the target T2, Sterol O-acyltransferase 1 (Homo sapiens, UniProt P35610).
T2 sequence (P35610 whole entry): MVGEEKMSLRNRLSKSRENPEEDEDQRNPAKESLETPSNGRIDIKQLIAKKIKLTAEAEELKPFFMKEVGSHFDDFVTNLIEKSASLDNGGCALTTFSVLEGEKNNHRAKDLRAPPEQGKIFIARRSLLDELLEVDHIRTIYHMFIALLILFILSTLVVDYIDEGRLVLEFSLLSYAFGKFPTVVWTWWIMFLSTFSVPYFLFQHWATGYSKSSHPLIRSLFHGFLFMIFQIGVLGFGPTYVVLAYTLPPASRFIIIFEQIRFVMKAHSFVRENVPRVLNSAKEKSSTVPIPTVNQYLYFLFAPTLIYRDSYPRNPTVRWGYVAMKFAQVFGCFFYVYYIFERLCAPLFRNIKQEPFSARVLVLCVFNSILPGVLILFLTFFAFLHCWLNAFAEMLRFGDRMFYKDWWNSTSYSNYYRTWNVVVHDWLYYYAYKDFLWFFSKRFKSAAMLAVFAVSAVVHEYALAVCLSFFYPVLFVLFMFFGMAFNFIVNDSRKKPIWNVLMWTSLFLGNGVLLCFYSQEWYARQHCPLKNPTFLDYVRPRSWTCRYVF
The experiment in a line: Inhibition of human ACAT1 by liquid scintillography.

The target of a further series is CYP2C9 (Homo sapiens, UniProt P11712). The series is described as follows: Inhibition of CYP2C9 at 30 uM. The class given is ADME.
The subject of a further series is Hepatocyte. The experiment in a line: Metabolic stability in rat hepatocytes assessed as conversion to acyl glucuronide form after 2 hrs. The class given is ADME, cell-based.
A further series deals with CYP2C19 (Homo sapiens, UniProt P33261). The experiment in a line: Inhibition of CYP2C19 at 30 uM. The class given is ADME.
CYP2C19, sequence (P33261 whole entry): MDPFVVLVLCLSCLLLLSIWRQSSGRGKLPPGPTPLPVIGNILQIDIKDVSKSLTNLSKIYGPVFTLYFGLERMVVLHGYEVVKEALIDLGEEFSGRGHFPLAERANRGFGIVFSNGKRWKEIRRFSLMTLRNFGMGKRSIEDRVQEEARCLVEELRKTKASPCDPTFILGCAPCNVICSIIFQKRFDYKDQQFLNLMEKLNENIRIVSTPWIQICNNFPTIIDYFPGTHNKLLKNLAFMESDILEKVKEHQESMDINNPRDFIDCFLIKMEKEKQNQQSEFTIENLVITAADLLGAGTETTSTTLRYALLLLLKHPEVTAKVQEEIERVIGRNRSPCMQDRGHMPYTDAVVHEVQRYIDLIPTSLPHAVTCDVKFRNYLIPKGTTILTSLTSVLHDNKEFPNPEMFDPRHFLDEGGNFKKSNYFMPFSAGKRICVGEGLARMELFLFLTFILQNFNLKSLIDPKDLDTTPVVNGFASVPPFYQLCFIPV

CYP2D6, sequence (P10635 whole entry): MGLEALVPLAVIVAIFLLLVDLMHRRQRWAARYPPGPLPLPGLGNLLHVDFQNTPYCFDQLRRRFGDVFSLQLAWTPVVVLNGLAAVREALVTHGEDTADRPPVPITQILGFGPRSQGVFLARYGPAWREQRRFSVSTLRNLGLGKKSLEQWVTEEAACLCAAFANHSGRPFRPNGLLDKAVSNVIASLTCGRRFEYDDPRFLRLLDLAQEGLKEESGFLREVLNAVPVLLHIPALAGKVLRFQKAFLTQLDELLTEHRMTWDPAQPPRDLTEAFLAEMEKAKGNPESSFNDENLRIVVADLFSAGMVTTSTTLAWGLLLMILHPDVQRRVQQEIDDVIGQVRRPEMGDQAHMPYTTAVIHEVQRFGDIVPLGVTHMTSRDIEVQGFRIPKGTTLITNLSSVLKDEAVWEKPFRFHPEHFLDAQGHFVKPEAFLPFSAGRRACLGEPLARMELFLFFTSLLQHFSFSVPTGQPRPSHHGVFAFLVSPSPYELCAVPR
CYP3A4, sequence (P08684 whole entry): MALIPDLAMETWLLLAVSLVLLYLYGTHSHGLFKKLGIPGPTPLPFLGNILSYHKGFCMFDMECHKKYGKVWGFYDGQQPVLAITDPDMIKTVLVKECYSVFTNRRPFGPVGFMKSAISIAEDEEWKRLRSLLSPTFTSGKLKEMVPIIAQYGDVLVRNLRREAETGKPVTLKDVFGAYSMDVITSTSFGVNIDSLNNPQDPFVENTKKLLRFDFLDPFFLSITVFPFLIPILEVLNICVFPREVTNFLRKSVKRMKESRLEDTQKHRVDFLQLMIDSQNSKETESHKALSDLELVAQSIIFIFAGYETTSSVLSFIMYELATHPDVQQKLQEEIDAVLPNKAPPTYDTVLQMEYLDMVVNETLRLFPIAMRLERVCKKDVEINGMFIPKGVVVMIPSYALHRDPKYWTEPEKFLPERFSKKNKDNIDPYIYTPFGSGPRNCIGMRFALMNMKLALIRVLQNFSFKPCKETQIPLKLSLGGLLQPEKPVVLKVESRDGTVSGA
CYP2C9, sequence (P11712 whole entry): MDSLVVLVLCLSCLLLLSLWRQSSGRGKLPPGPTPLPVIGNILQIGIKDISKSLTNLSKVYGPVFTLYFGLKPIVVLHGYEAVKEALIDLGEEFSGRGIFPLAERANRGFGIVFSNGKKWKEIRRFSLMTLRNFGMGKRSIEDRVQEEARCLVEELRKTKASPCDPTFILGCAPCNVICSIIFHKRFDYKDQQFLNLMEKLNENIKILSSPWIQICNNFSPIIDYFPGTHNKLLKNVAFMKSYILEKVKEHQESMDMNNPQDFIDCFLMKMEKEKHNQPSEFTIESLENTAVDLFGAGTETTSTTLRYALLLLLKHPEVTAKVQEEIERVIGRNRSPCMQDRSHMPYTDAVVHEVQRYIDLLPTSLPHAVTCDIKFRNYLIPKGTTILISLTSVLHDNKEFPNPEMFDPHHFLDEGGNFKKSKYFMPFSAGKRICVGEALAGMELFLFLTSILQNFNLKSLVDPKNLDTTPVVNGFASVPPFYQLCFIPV

In general, inhibition refers to the percentage by which the read-out fell short of the control. Usually clearance stands for a measure of how efficiently the substance is removed, as volume per time. As usually defined, the IC50 is the concentration that gives 50% inhibition. Broadly, the bioavailability is dose-corrected exposure relative to a reference, in per cent. Take `CC1(C)Oc2ncnc(N)c2N=C1c1ccc(C23CCC(CC(=O)O)(CC2)CC3)cc1`: the inhibition at 30 µM at CYP2D6, on CYP3A4, on CYP2C9 and on CYP2C19 was under 25% throughout. Further, the results for the clearance in series [1] and in series [3] were 0.78 mL/min/kg and 1.5 mL/min/kg, respectively. Moreover, in the series on Plasma, the Fu is recorded as 0.6%. Moreover, the IC50 turned out to be 9 nM in [2], 3 nM in the series with HuTu80 and 5200 nM in series [10]. The results for the Stability (in [4]; in series [6]; in the series on Hepatocyte) were 9%, 38% and 18%, respectively. Moreover, the values for the Activity in the series on Rattus norvegicus [5], in the series with Rattus norvegicus [8] and in the series with Rattus norvegicus [9] were 37%, 54% and 57%, respectively. Also, in the series with Mus musculus, the outcome was Active. For the same compound, in [7], the bioavailability is over 100%.
